In ChEMBL document CHEMBL1131048, “Antiviral activities of methylated nordihydroguaiaretic acids. 1. Synthesis, structure identification, and inhibition of tat-regulated HIV transactivation” (J Med Chem, 1998):

Experiments:
Settings in all cases: Chlorocebus aethiops
[1] = tested on: COS-1; test: Inhibitory activity against HIV Tat-regulated Transactivation in COS cells.; assay type: functional, cell-based
Outline: (§1)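 COS cells in IMDM with 10% FBS, penicillin, streptomycin and Fungizone, 37 °C, 5% CO2, seeded in triplicate at ca. 1.5×10^5 cells/well and grown 24 h to 50% confluence. Calcium phosphate cotransfection with CMV-driven tat plasmid (0.20 µg/well) and HIV LTR-SEAP plasmid (0.40 µg/well) for 18 h. Compound then added in medium with 0.30% DMSO final, for 48 h.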

[2] = tested on: COS-1; test: Compound tested for inhibition of HIV Tat-regulated Transactivation in COS cells at a concentration of 100 uM.; assay type: functional; outline: as §1
[3] = tested on: COS-1; test: Compound tested for inhibition of HIV Tat-regulated Transactivation in COS cells at a concentration of 10 uM.; assay type: functional; outline: as §1
[4] = tested on: COS-1; test: Compound tested for inhibition of HIV Tat-regulated Transactivation in COS cells at a concentration of 1 uM.; assay type: functional; outline: as §1
[5] = tested on: COS-1; test: Compound tested for inhibition of HIV Tat-regulated Transactivation in COS cells at a concentration of 20 uM.; assay type: functional; outline: as §1
[6] = tested on: COS-1; test: Compound tested for inhibition of HIV Tat-regulated Transactivation in COS cells at a concentration of 30 uM.; assay type: functional; outline: as §1
[7] = tested on: COS-1; test: Compound tested for inhibition of HIV Tat-regulated Transactivation in COS cells at a concentration of 60 uM.; assay type: functional; outline: as §1
[8] = tested on: COS-1; test: Compound tested for inhibition of HIV Tat-regulated Transactivation in COS cells at a concentration of 3 uM.; assay type: functional; outline: as §1

SMILES | IC50 [1] [µM] | inhibition at 100 µM [2] [%] | inhibition at 10 µM [3] [%] | inhibition at 1 µM [4] [%] | inhibition at 20 µM [5] [%] | inhibition at 30 µM [6] [%] | inhibition at 60 µM [7] [%] | inhibition at 3 µM [8] [%]
COc1ccc(C[C@@H](C)[C@@H](C)Cc2ccc(O)c(O)c2)cc1O | 30.8 | 91.3 | 5 | 5 | 27.5 | 52 | 73.7 | 2.3
COc1ccc(C[C@H](C)[C@H](C)Cc2ccc(OC)c(OC)c2)cc1O (racemic) | 14.3 | 88.3 | 41.7 | 16.5 | 52 | 66 | 78.3 | 27
COc1cc(C[C@@H](C)[C@@H](C)Cc2ccc(O)c(O)c2)ccc1O (racemic) | 25 | 92.3 | 20.7 | 9 | 38.5 | 56.3 | 83.3 | 7.3
COc1cc(C[C@H](C)[C@H](C)Cc2ccc(OC)c(OC)c2)ccc1O (racemic) | 13.7 | 87.7 | 45 | 14.5 | 50.5 | 65 | 76.3 | 26.7
COc1ccc(C[C@@H](C)[C@@H](C)Cc2ccc(O)c(O)c2)cc1OC (racemic) | 16.5 | 96 | 20 | 12.5 | 59 | 69.3 | 87.7 | 14.3
COc1ccc(C[C@@H](C)[C@@H](C)Cc2ccc(OC)c(O)c2)cc1O [DIMETHYLNORDIHYDROGUARIERATE ACID] | 29.9 | 85.7 | 19 | 9.5 | 38 | 52 | 70 | 8.7
COc1cc(C[C@@H](C)[C@@H](C)Cc2ccc(O)c(OC)c2)ccc1O [MESODIHYDROGUAIARETIC ACID] | 39 | 73.7 | 22.3 | 5.5 | 30.5 | 43 | 63.7 | 10.3
COc1ccc(C[C@@H](C)[C@@H](C)Cc2ccc(OC)c(OC)c2)cc1OC [TERAMEPROCOL] | 11.1 | 90.3 | 45 | 18.5 | 61 | 70 | 78.7 | 25.3
